Inconclusive results are not listed. Active and inactive are the calls of the source.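 Rule for the calls: active = compounds raising caspase signal with fitted AC50 no more than tenfold above the top tested dose; inconclusive = flat curve at 30 to 70% activity, or unusable fit; inactive = the rest.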
What follows are molecules tested on MEF WT non-primed, caspase-Glo luminescence, 3 h (assay: caspase activity of non-primed cells – cell-based, caspase-Glo luminescence, 3 h, counter-screen for Bcl2-A1 inhibitor project, dose response (AID 449761)).
Summary of the method: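 Technique: CaspaseGlo luminescence | Material: Non-primed wild-type MEF cells | Quantity: 2500 cells/well | Times: 3 h compound at 37 °C, 1 h detection at room temperature | Dosing: 100 nL compound added per well by pin transfer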

| Structure (SMILES) | AC50 |
| --- | --- |
| COC(=O)[C@@]1(C)CC[C@]2(C)CC[C@@]3(C)C(=CC(=O)C4[C@@]5(C)CC[C@H](O)C(C)(C)[C@@H]5CC[C@]43C)[C@H]2C1 (some centres undefined) | > 35 µM (inactive) |
| Cc1cc(NC(=O)CSc2nc3cc(Cl)ccc3c(=O)n2Cc2ccco2)no1 | > 35 µM (inactive) |
| COc1cc(C(=O)Nc2cc3c(cc2N2CCCCC2)n(C)c(=O)n3C)cc(OC)c1OC | > 35 µM (inactive) |
| Cn1c(=NC(=O)CCl)sc2ccccc21 | > 35 µM (inactive) |
| COc1ccc(C(=O)/C=C/C(=O)N(CC(=O)NC2CCCCC2)Cc2cccs2)c(O)c1 | 23.7 µM |
| Cc1ccc(C)c(NC(=S)NC(NC(=O)Cc2cccc3ccccc23)C(Cl)(Cl)Cl)c1 (centres undefined) | 12 µM |
| CC(C)N=c1scc(-c2ccco2)n1/N=C/c1ccc(O)c(O)c1 | > 35 µM (inactive) |
| O=C(c1ccc(COc2ccc3ccccc3c2)o1)N1N=C(C(F)F)CC1(O)C(F)F (centres undefined) | > 35 µM (inactive) |
| Nc1nc(F)nc2c1ncn2[C@@H]1O[C@H](CO)[C@@H](O)[C@H]1O | > 35 µM (inactive) |
| CC(=O)OC(C)(C)/C=C/C(=O)[C@](C)(O)C1[C@H](O)C[C@@]2(C)C3CC=C4C(C[C@H](O)C(=O)C4(C)C)[C@]3(C)C(=O)C[C@]12C (some centres undefined) | > 35 µM (inactive) |
| O=C(CCl)N=c1sccn1Cc1ccccc1Cl | > 35 µM (inactive) |
| Cc1ccc(S(=O)(=O)N(C)Cc2ccc(C(=O)N/N=C/c3ccc(OC(F)F)cc3)cc2)cc1 | > 35 µM (inactive) |
| O=C(NCCc1ccccc1)C(c1cccs1)N(C(=O)CCl)c1ccc(Cl)cc1 (centres undefined) | 16.4 µM |
| COc1ccc(-c2nc(NC(=O)c3n[nH]c(=O)c4ccccc34)sc2C)cc1 | > 35 µM (inactive) |
| COc1ccc(NC(=O)CSc2nc3ccc(Nc4nc(N5CCOCC5)nc(N5CCOCC5)n4)cc3s2)cc1 | > 35 µM (inactive) |
| Cc1cccc(CS(=O)(=O)c2ncc(Cl)c(C(=O)Nc3nnc(C(C)C)s3)n2)c1 | > 35 µM (inactive) |
| CC(=O)Nc1ncnc2c1c(-c1ccc(Cl)cc1)nn2C(C)(C)C | > 35 µM (inactive) |
| COc1ccc(OC)c(NC(=O)c2cc(-c3cc(C)ccc3O)n[nH]2)c1 | > 35 µM (inactive) |
| COc1ccc(NC(=O)c2cccc3c2C(=O)c2ccc(-c4ccc(F)cc4OCc4ccccc4)cc2S3(=O)=O)cc1 | > 35 µM (inactive) |
| CCOC(=O)c1c(C)oc2c1c(CN1CCN(C(=O)OCC)CC1)c(O)c1ccccc12 | 20.8 µM |
| Cc1ccc(C2(c3ccc(C)cc3)CC2C(=O)Nc2ccc([N+](=O)[O-])cc2O)cc1 (centres undefined) | > 35 µM (inactive) |
| COc1ccc(C[C@H]2NC[C@H](O)[C@H]2OC(C)=O)cc1 | > 35 µM (inactive) |
| COC(=O)Cc1csc(/N=C/c2c(O)n(-c3cccc(C(F)(F)F)c3)c(=O)c3ccccc23)n1 | 9.26 µM |

| Structure (SMILES) | AC50 |
| --- | --- |
| CCOCCCNC(=O)c1ccc2c(c1)N=C(CC)c1cc(Br)ccc1S2 | > 35 µM (inactive) |
| CCOC(=O)/C=c1\s/c(=C\c2ccc(C(=O)OC)cc2)c(=O)n1CC(=O)Nc1ccccc1 | > 35 µM (inactive) |
| COc1cc2cnc(-c3ccccc3)c(-c3cccc(C(F)(F)F)c3)c2cc1OC | > 35 µM (inactive) |
| COc1cc(/C=C(/C#N)c2nc3ccccc3[nH]2)ccc1OCC(=O)Nc1ccccc1C | 5.91 µM |
| Cc1occc1-c1nnc(SCC(=O)NCCc2ccccc2)n1Cc1ccccc1 | > 35 µM (inactive) |
| NS(=O)(=O)c1ccc(N/N=C2/CCCCC2C2CCCCC2)c([N+](=O)[O-])c1 (centres undefined) | 33.5 µM |
| COC(=O)CSc1nc(N)c2c3c(sc2n1)C(c1ccccc1)SC(c1ccccc1)C3 (centres undefined) | > 35 µM (inactive) |
| O=C(COc1ccc(/C=N/NC(=O)c2cc3ccccc3o2)cc1Br)Nc1ccccc1 | 28.5 µM |
| CCCc1ccc(OCc2ccc(C(=O)N/N=C/c3cccc([N+](=O)[O-])c3)o2)c(OC)c1 | 6.35 µM |
| CCOC(=O)Cc1csc(/N=C/c2c(O)n(-c3ccc(C)c(C)c3)c(=O)c3ccccc23)n1 | 9.55 µM |
| CC(C)CC(NC(=O)c1ccc(Cl)cc1)C(=O)OCC(=O)c1ccc2c(c1)NC(=O)CO2 (centres undefined) | 4.28 µM |
| CCc1nn(-c2cc(Oc3cccc4ccccc34)nc(-c3ccccc3)n2)c(N)c1C#N | > 35 µM (inactive) |
| COc1ccc(S(=O)(=O)N2CC(O)CC2C(=O)OCC(=O)Nc2ccc(Cl)cn2)cc1 (centres undefined) | > 35 µM (inactive) |
| O=C(Nc1ccc2oc(-c3ccccc3)nc2c1)c1ccccc1F | > 35 µM (inactive) |
| N#CC(C#N)=C1C=CC=CN1/C(=C\c1ccccc1Cl)C(=O)c1ccccc1 | 5.01 µM |
| CCOc1cc(C(=O)CSc2nnc(CNc3ccc(Cl)cc3)o2)ccc1NC(=O)CC | 16 µM |
| CCS(=O)(=O)c1ncc(Cl)c(C(=O)Nc2ccccc2OC)n1 | > 35 µM (inactive) |
| N#C/C(=C\c1ccc(OCc2ccccc2)cc1)C(=O)Nc1nc2c(s1)CCN(Cc1ccccc1)C2 | > 35 µM (inactive) |
| CN(c1ccccc1)c1ccc(/C=C/[N+](=O)[O-])cc1 | 8.45 µM |
| N#Cc1cccnc1N1CCN(C(=O)c2cccc3c2C(=O)c2ccc(-c4ccc(Cl)c(C(F)(F)F)c4)cc2S3(=O)=O)CC1 | > 35 µM (inactive) |
| C=C1CCc2c([nH]c3ccc(OCC(C)C)cc23)C1=O | 14.2 µM |
| COc1ccc(C2Nc3ccc4ccccc4c3-c3c2c(=O)oc2ccccc32)cc1 (centres undefined) | 18 µM |
| O=C(Nc1ccc2oc(-c3ccccc3Cl)nc2c1)c1cncc(Br)c1 | 30.7 µM |

| Structure (SMILES) | AC50 |
| --- | --- |
| Cc1ccc2nc(N(CCCN(C)C)C(=O)c3ccc(S(=O)(=O)N4CCc5ccccc5C4)cc3)sc2c1 | > 35 µM (inactive) |
| Clc1ccccc1CN(Cc1ccccc1)c1ncnc2nc[nH]c12 | > 35 µM (inactive) |
| O=C(NC1CCCCC1)C(c1ccc(F)cc1)N(CCc1ccccc1)C(=O)CN1C(=O)c2ccccc2S1(=O)=O (centres undefined) | 19.6 µM |
| CCOc1cc(/C=N/Nc2cc(C)nc(-n3nc(C)cc3C)n2)ccc1O | > 35 µM (inactive) |
| O=C(Nc1ccc([N+](=O)[O-])cc1)C(Cc1ccccc1)N1C(=O)c2cccc3cccc(c23)C1=O (centres undefined) | > 35 µM (inactive) |
| CCOC(=O)C(C(=O)OCC)c1cc(Br)c2noc3c2c1C(=O)c1ccccc1-3 | 8.67 µM |
| CCc1ccccc1NC(=O)C(CC)Sc1nc2cc3c(cc2c(=O)n1Cc1ccco1)OCO3 (centres undefined) | > 35 µM (inactive) |
| COc1ccc(NC(=S)NC(NC(=O)/C=C/c2ccccc2)C(Cl)(Cl)Cl)cc1 (centres undefined) | > 35 µM (inactive) |
| CCSc1nnc(NC(=O)c2nc(S(=O)(=O)Cc3ccc(F)cc3)ncc2Cl)s1 | > 35 µM (inactive) |
| CCOC(=O)/C(=C\c1ccc(OC(F)F)cc1)C1=Nn2c(nnc2-c2ccc(Cl)cc2)SC1 | 4.15 µM |
| COc1ccc2c(c1)CCc1c(C(=O)Nc3cc(C)n(Cc4ccc(Cl)cc4)n3)noc1-2 | 14.2 µM |
| Cc1ccc(C#N)c(SCC(=O)Nc2nccs2)n1 | > 35 µM (inactive) |
| CCOc1cccc(C(=O)Nc2cccc(-c3nnc(-c4ccc(C)cc4)o3)c2)c1 | 23.6 µM |
| CN(C)CCCN(C(=O)c1cc2cc([N+](=O)[O-])ccc2s1)c1nc2cc3c(cc2s1)OCCO3 | > 35 µM (inactive) |
| CCOC(=O)c1ccc(-c2ccc(/C=N/NC(=O)CN(c3cccc(C)c3)S(C)(=O)=O)o2)cc1 | 31.1 µM |
| CN1C2CCC1/C(=C/c1ccccn1)C(=O)/C2=C\c1ccccn1 | > 35 µM (inactive) |
| CC(C)c1cccc(-c2ccc3c(c2)S(=O)(=O)c2cccc(C(=O)NCc4ccccc4Cl)c2C3=O)c1 | > 35 µM (inactive) |
| COc1ccccc1-c1cn[nH]c1-c1ccc(OCc2ccccc2)cc1O | > 35 µM (inactive) |
| COc1ccc(-c2c(C#N)c(N)nc(Sc3ccc(Cl)cc3)c2C#N)cc1 | > 35 µM (inactive) |
| O=C(NN=C1c2ccccc2-c2ccccc21)c1cccc(Br)c1 | 35.6 µM |
| COc1ccc(-c2cc(=O)oc3c(C)c(OC(=O)c4cccs4)ccc23)cc1 | 29.1 µM |
| CC1CCc2c(sc3nc(C(C)(C)C)nc(N4CCN(C(=O)CCl)CC4)c23)C1 (centres undefined) | 13 µM |
| O=C(N=Nc1c(O)[nH]c2ccc([N+](=O)[O-])cc12)c1cc(-c2ccccc2Cl)nc2ccccc12 | > 35 µM (inactive) |

| Structure (SMILES) | AC50 |
| --- | --- |
| COc1ccc(-c2ccc3c(c2)S(=O)(=O)c2cccc(C(=O)NC[C@@H]4CCCO4)c2C3=O)cc1OC | > 35 µM (inactive) |
| O=C(NC[C@H]1CCCO1)c1cccc2c1C(=O)c1ccc(-c3ccc(F)cc3OCc3ccccc3)cc1S2(=O)=O | > 35 µM (inactive) |
| CCOc1ccc(OCC(=O)N(CCC2=CCCCC2)c2c(N)n(Cc3ccccc3)c(=O)[nH]c2=O)cc1 | 26.8 µM |
| CC(C)(C)c1ccc2c(c1)OC(C(=O)N/N=C\c1ccc[nH]1)CO2 (centres undefined) | > 35 µM (inactive) |
| COc1cc(SC#N)ccc1N=Cc1c(C)[nH]n(-c2ccc(C)cc2)c1=O | 34.5 µM |
| COC(=O)c1ccc2c(c1)C(C)(C)C(/C=C/c1ccccc1O)=[N+]2C | 8.57 µM |
| COc1cc(CN2CCN(c3cc(C)ccc3C)CC2)ccc1O | > 35 µM (inactive) |
| Cc1cc(C)cc(NC(=O)/C(C#N)=C/c2cn(CC(=O)NCc3ccco3)c3ccccc23)c1 | 8.84 µM |
| COc1ccc2[nH]c3c(=O)n(/N=C/[C@H]4C(C)C=C(C)CC4C)c(=O)[nH]c3c2c1 (some centres undefined) | 10.1 µM |
| CSC[C@@H]1NC(=S)N(c2ccc(C)cc2)C1=O | > 35 µM (inactive) |
| Cc1ccc(C(=O)/C=C/C(=O)c2ccc(C)cc2)cc1 | 5.73 µM |
| COc1ccc(C2C(O)C(c3c[nH]c4ccccc34)=NN2C(=O)CCl)cc1 (centres undefined) | 36.1 µM |
| COc1ccc(-c2ccc3c(c2)S(=O)(=O)c2cccc(C(=O)NCc4cccc(OC(F)(F)F)c4)c2C3=O)cc1OC | 8.54 µM |
| COc1ccccc1-c1cc(C(F)(F)F)nc(S(=O)(=O)CCCC(=O)N2CCOCC2)n1 | 8.99 µM |
| O=C(Oc1cccc(/C=N/Nc2nc(Nc3ccccc3)nc(N3CCOCC3)n2)c1)c1ccco1 | > 35 µM (inactive) |
| COc1cc(/C=C2/C(=N)N3C=CSC3=NC2=O)ccc1OCCCOc1cc(C)ccc1C | 22.4 µM |
| CCn1c(SCC(=O)c2ccccc2)nnc1-c1cc2cc(Br)ccc2o1 | > 35 µM (inactive) |
| CCOC(=O)COc1ccccc1/C=C\[N+](=O)[O-] | 12.2 µM |
| CN(C)C/C=C(\c1ccc(Br)cc1)c1cccnc1 | > 35 µM (inactive) |
| Cc1cc(C)cc(Cn2ncc(Cl)c(Cl)c2=O)c1 | > 35 µM (inactive) |
